The structures appear in SMILES notation.

For data set [1], the system named is CEM-SS. Description: Effective concentration required to inhibit the replication of HIV-1 by 50% in CEM-SS cells. The class given is functional, cell-based. Particulars: Homo sapiens. In a few lines: (§1)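 Cells infected with HIV-1; EC50 is the concentration inhibiting viral replication by 50%. Values are averages of at least three separate experiments, with variation below ±10%.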

Data set [2] relates to CEM-SS. Kind of data set: Cytotoxic concentration required to reduce the viability […] by 50% in CEM-SS cells. The class given is functional. Particulars: Homo sapiens. In a few lines:
(§2)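 Viability measured in uninfected cells of each line; CC50 is the concentration reducing viability by 50%. Values are averages of at least three separate experiments, with variation under standard operating procedures below ±10%.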

Data set [3] can be described thus: In vitro Apparent partition coefficients of mixed aryl phosphodiester was determined. The class given is physicochemical. To be noted: octanol/water. Summed up:
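Apparent log P by an adapted shake-flask method, partitioning between 1-octanol and 0.02 M potassium phosphate buffer at pH 7.2. Each compound was run in triplicate.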

Data set [4] has as its system CCRF-CEM. Description: Effective concentration required to inhibit the replication of HIV-1 by 50% in CEM/TK cells. The class given is functional, cell-based. To be noted: Homo sapiens. In a few lines: as §1
Data set [5] concerns MT4. Description: Effective concentration required to inhibit the replication of HIV-1 by 50% in MT-4 cells. The class given is functional, cell-based. Particulars: Homo sapiens. In a few lines: as §1
Data set [6] concerns CCRF-CEM. Description: Cytotoxic concentration required to reduce the viability […] by 50% in CEM/TK cells. The class given is functional. Particulars: Homo sapiens. In a few lines: as §2
The subject of data set [7] is MT4. Kind of data set: Cytotoxic concentration required to reduce the viability […] by 50% MT-4 cells. The class given is functional. To be noted: Homo sapiens. In a few lines: as §2
Data set [8] in a line: Half-life was determined for the compound in cell extracts (CE). The class given is ADME. Summed up:
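Total CEM-SS cell extracts, 37 °C, phosphotriester at 50 µM initial concentration. Samples analysed by on-line ISRP-cleaning HPLC (C18, acetonitrile gradient in 20 mM triethylammonium acetate pH 6.9, 267 nm). Products identified by HPLC-ESI-MS and/or co-injection. Relative amounts taken from peak areas. Half-lives derived from pseudo-first-order rate constants fitted by mono- or polyexponential regression.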

Data set [9] in a line: Half-life was determined for the compound in heat inactivated cell extracts; stable. The class given is ADME.
The nature of data set [10]: Half-life was determined for the compound in cell extracts pre-incubated with EDTA; stable. The class given is ADME.
The nature of data set [11]: Half-life was determined for the compound in cell extracts pre-incubated with EDTA. The class given is ADME.

For the compound `Cc1cn([C@H]2C[C@H](N=[N+]=[N-])[C@@H](COP(=O)(OCCSC(=O)C(C)(C)C)Oc3ccc(C[C@H](N)CO)cc3)O2)c(=O)[nH]c1=O` (stereo not given in full), the values for the EC50 in data set [1], in data set [4] and in data set [5] were 0.007 µM, 7 µM and 0.018 µM, respectively. Moreover, the CC50 in data set [2], in data set [6] and in data set [7] was above 100 µM each time. Besides, the logD – broadly, the decadic logarithm of the distribution of all forms, ionised or not, between an organic phase and buffer at a given pH – in data set [3] was 0.64.
Take `Cc1cn([C@H]2C[C@H](N=[N+]=[N-])[C@@H](COP(=O)(OCCSC(=O)C(C)(C)C)Oc3ccc(C[C@H](NC(=O)OC(C)(C)C)C(=O)N(C(=O)OC(C)(C)C)C(=O)OC(C)(C)C)cc3)O2)c(=O)[nH]c1=O` (stereo not given in full): the concentration giving a half-maximal response (EC50) (commonly the concentration giving half of the maximal effect) in data set [1] turned out to be 0.049 µM; in [4] it was 4 µM; in data set [5] it was 0.034 µM. Also, the CC50 in data set [2], in data set [6] and in data set [7] was above 10 µM in each case. In data set [3], the pH-dependent lipophilicity (logD) was found to be 5.
`Cc1cn([C@H]2C[C@H](N=[N+]=[N-])[C@@H](COP(=O)(OCCSC(=O)C(C)(C)C)Oc3ccc(C[C@H]4COC(C)(C)N4C(=O)OC(C)(C)C)cc3)O2)c(=O)[nH]c1=O` (stereo not given in full): the values for the half-maximal effective concentration (EC50) in data set [1], in data set [4] and in data set [5] were 0.031 µM, 9 µM and 0.098 µM, respectively. The half-maximal cytotoxic concentration (CC50) in data set [2], in data set [6] and in [7] was above 10 µM each time. The logD in [3] was 3.7.
Take `Cc1cn([C@H]2C[C@H](N=[N+]=[N-])[C@@H](COP(=O)(OCCSC(=O)C(C)(C)C)Oc3ccc(C[C@H](N)C(N)=O)cc3)O2)c(=O)[nH]c1=O` (stereo not given in full): the results for the EC50 in [1], in data set [4] and in data set [5] were 0.002 µM, 4 µM and 0.016 µM, respectively. For the same compound, the cytotoxic concentration (CC50) in data set [2], in data set [6] and in data set [7] was above 10 µM in each case. Moreover, in [3], the logD came to 1.27.
Consider `CC(=O)N[C@@H](Cc1ccc(OP(=O)(OCCSC(=O)C(C)(C)C)OC[C@H]2O[C@@H](n3cc(C)c(=O)[nH]c3=O)C[C@@H]2N=[N+]=[N-])cc1)C(N)=O` (stereo not given in full), for which the values for the EC50 in [1], in [4] and in [5] were 0.082 µM, 8 µM and 0.066 µM, respectively. Further, the cytotoxic concentration (CC50) in data set [2], in data set [6] and in data set [7] was above 10 µM throughout. The pH-dependent lipophilicity (logD) in data set [3] was 1.52.
Consider `CC(=O)N(C(=O)OC(C)(C)C)[C@@H](Cc1ccc(OP(=O)(OCCSC(=O)C(C)(C)C)OC[C@H]2O[C@@H](n3cc(C)c(=O)[nH]c3=O)C[C@@H]2N=[N+]=[N-])cc1)C(=O)N(C(=O)OC(C)(C)C)C(=O)OC(C)(C)C` (stereo not given in full), for which the half-maximal effective concentration (EC50) in [1] amounted to 0.015 µM; in [4] it was 6 µM; in [5], 0.032 µM. In addition, the cytotoxic concentration (CC50) in [2], in data set [6] and in data set [7] was above 10 µM throughout. The log distribution coefficient (logD) in [3] is 5.8.
As to `Cc1cn([C@H]2C[C@H](N=[N+]=[N-])[C@@H](COP(=O)(OCCSC(=O)C(C)(C)C)Oc3ccc(C[C@@H](CO)NC(=O)OC(C)(C)C)cc3)O2)c(=O)[nH]c1=O` (stereo not given in full), the concentration for a half-maximal effect (EC50) is 0.017 µM in data set [1], 4 µM in data set [4] and 0.044 µM in data set [5]. The log distribution coefficient (logD) in data set [3] stood at 2.5. The half-maximal cytotoxic concentration (CC50) in data set [6] and in data set [7] was above 10 µM in each case.
In the case of `Cc1cn([C@H]2C[C@H](N=[N+]=[N-])[C@@H](COP(=O)(O)Oc3ccc(C[C@H](N)C(=O)O)cc3)O2)c(=O)[nH]c1=O.Cl`, the half-life – broadly, the time needed for the level to fall by half in the phase considered – in data set [8] was 12.8 h. For the same compound, the T1/2 result in data set [9] and in data set [10] was “stable” in each case.
`Cc1cn([C@H]2C[C@H](N=[N+]=[N-])[C@@H](COP(=O)(O)Oc3ccc(C[C@H](N)CO)cc3)O2)c(=O)[nH]c1=O.Cl`: in data set [8], the half-life is 68 h. Moreover, the T1/2 entry in data set [9] and in [10] was “stable” in each case.
For the compound `CC(=O)N[C@@H](Cc1ccc(OP(=O)(O)OC[C@H]2O[C@@H](n3cc(C)c(=O)[nH]c3=O)C[C@@H]2N=[N+]=[N-])cc1)C(N)=O.Cl`, the half-life is 19.3 h in data set [8] and 166 h in data set [11]. In [9], the T1/2 entry is reported as “stable”.
Take `Cc1cn([C@H]2C[C@H](N=[N+]=[N-])[C@@H](COP(=O)(OCCSC(=O)C(C)(C)C)Oc3ccc(C[C@H](N)C(=O)O)cc3)O2)c(=O)[nH]c1=O` (stereo not given in full): the EC50 came to 0.006 µM in [1], 29 µM in data set [4] and 0.075 µM in [5]. The CC50 (as a rule, the concentration giving 50% cytotoxicity) was above 100 µM in data set [2], above 100 µM in [6] and above 10 µM in data set [7]. In addition, the logD in data set [3] is 0.25.
With `Cc1cn([C@H]2C[C@H](N=[N+]=[N-])[C@@H](CO)O2)c(=O)[nH]c1=O` [ZIDOVUDINE], the EC50 in data set [1] is 0.003 µM; in [4] it was above 100 µM. Moreover, the 50% cytotoxic concentration (CC50) in data set [2], in [6] and in [7] was above 100 µM in each case. Besides, the log distribution coefficient (logD) in data set [3] came to 0.06.

Values taken from ChEMBL document CHEMBL1144910, “S-acyl-2-thioethyl aryl phosphotriester derivatives of AZT: synthesis, antiviral activity, and stability study” (J Med Chem, 2003).
